“Also recorded” adds a separate entry of the source. Read-outs that look alike come from different tables or passages of the source.

For data set [1] the following is noted: pH 7.4; ref [8]; cited from earlier work.
Data set [2] has as its target T1, μ opioid receptor (Homo sapiens, UniProt P35372). Nature of the data set: [35S]GTPγS binding mediated by the μ opioid receptor, agonist effects. In kind it is biochemical. The conditions noted are these: for Emax (% stimulation) ± S.E.M., Mu Agonist Effects: CHO cells expressing μ opioid receptor; for Functional Activity at μ opioid receptor: [35S]GTPγS binding. (GTPγS is a poorly hydrolysed GTP analogue; its binding reports G protein activation.)

Data set [3] concerns the target T2, κ opioid receptor (Homo sapiens, UniProt P41145). The data set is described as follows: [35S]GTPγS binding mediated by the kappa opioid receptor, antagonist effects. In kind it is biochemical. As to conditions: for IC50 (nM) ± S.E.M., Kappa Antagonist Effects: binding stimulated with 100 nM U50,488; for Imax (% inhibition) ± S.E.M., Kappa Antagonist Effects: binding stimulated with 100 nM U50,488, set at 100% control. Summed up: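 Antagonist mode in CHO cells expressing κ opioid receptor: [35S]GTPγS binding was stimulated with 100 nM U50,488, taken as 100% control binding. Inhibition of this stimulated binding by test compound was measured, and IC50 and maximal inhibition (% inhibition) are reported with S.E.M.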

The target in data set [4] is T2, κ opioid receptor. The conditions noted are these: ratio of Ki values, κ = 1; ref [2]; cited from earlier work.
Data set [5] deals with T2, κ opioid receptor. The data set is described as follows: [35S]GTPγS binding mediated by the kappa opioid receptor, agonist effects. In kind it is biochemical. The conditions noted are these: for Functional activity at κ opioid receptor: [35S]GTPγS binding. An outline of the steps: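 CHO cells expressing κ opioid receptor were incubated with test compound at 12 concentrations, and agonist-stimulated [35S]GTPγS binding was measured. EC50 and maximal stimulation (% stimulation) are reported with S.E.M.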

The target of data set [6] is T1, μ opioid receptor. The data set is described as follows: [35S]GTPγS binding mediated by the μ opioid receptor, antagonist effects. In kind it is biochemical. As to conditions: binding stimulated with 200 nM DAMGO; for Imax (% inhibition) ± S.E.M., Mu Antagonist Effects: set at 100% control.
For data set [7], the target named is T2, κ opioid receptor. The data set is described as follows: Opioid binding to κ receptor, [3H]U69,593, CHO membranes. As to conditions: for Selectivity μ/δ/κ: ratio of Ki values, κ = 1; for times less active than unsubstituted C10 bivalent ligand 10 at the κ receptor: binding affinity versus 10. Summed up: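 Membranes from CHO cells stably expressing human κ opioid receptor were incubated 60 min at 25 °C in 50 mM Tris-HCl pH 7.5 with 1 nM (final) [3H]U69,593. […] Samples were filtered on glass-fibre filters presoaked ≥30 min in 0.1% polyethylenimine, washed three times with cold Tris buffer, and counted by scintillation. IC50 came from a log-probit least-squares fit, Ki from IC50/(1+S), and ratios from Ki values.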

T2 sequence (P41145 whole entry): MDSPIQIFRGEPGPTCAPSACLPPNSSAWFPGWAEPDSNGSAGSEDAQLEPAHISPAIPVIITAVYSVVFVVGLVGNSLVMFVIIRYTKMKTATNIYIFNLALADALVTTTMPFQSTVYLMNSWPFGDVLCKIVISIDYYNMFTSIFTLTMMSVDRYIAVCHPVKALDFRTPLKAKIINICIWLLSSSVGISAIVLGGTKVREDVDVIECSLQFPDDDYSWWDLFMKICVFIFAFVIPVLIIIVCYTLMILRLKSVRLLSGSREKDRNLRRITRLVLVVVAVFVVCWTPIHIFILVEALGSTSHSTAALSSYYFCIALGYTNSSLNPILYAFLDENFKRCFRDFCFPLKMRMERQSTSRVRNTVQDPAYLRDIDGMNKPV
T1 sequence (P35372 whole entry): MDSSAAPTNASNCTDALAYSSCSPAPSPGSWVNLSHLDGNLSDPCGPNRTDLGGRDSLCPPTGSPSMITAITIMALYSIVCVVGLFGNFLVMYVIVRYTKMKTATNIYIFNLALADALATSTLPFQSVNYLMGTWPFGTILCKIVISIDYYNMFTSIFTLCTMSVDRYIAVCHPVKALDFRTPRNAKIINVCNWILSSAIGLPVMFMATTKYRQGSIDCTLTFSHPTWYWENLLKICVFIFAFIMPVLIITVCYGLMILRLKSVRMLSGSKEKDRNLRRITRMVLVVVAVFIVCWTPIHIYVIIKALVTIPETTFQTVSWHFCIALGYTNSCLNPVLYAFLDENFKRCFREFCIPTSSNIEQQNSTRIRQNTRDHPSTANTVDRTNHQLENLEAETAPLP

Turning to `CC(CC(=O)Oc1ccccc1)C(=O)O` (stereo not drawn) [mono phenyl ester of 2-methylsuccinic acid], in data set [1], the “times more stable than mono phenyl succinate” value was 43 times.

Turning to `O=C(CCCCCCCCC(=O)Oc1ccc2c(c1)[C@@]13CCCC[C@H]1[C@@H](C2)N(CC1CCC1)CC3)Oc1ccc2c(c1)[C@@]13CCCC[C@H]1[C@@H](C2)N(CC1CCC1)CC3` [compound 10, reference compound], in data set [2], the “Emax (% stimulation) ± S.E.M., Mu Agonist Effects” value came out at 51 ± 6.5 % stimulation and the “Functional Activity at μ opioid receptor” value was “Partial Agonist”. Moreover, in data set [3], the “IC50 (nM) ± S.E.M., Kappa Antagonist Effects” value is given as “No inhibition” and the “Imax (% inhibition) ± S.E.M., Kappa Antagonist Effects” value is “No inhibition”. The “Selectivity μ/δ/κ” value in data set [4] is recorded as 2/90/1. Also, the “Functional activity at κ opioid receptor” value in data set [5] is “Agonist”.

Regarding `O=C(O)CCCCCCCCC(=O)Oc1ccc2c(c1)[C@@]13CCCC[C@H]1[C@@H](C2)N(CC1CCC1)CC3` [compound 9, reference compound], the “Functional Activity at μ opioid receptor” value in data set [2] was “full μ agonist”. Further, in data set [3], the “IC50 (nM) ± S.E.M., Kappa Antagonist Effects” value was “No inhibition” and the “Imax (% inhibition) ± S.E.M., Kappa Antagonist Effects” value was “No inhibition”. Moreover, the “Functional activity at κ opioid receptor” value in data set [5] is recorded as “κ agonists; also recorded: full agonist”. In data set [6], the “IC50 (nM) ± S.E.M., Mu Antagonist Effects” value is recorded as “No inhibition” and the “Imax (% inhibition) ± S.E.M., Mu Antagonist Effects” value is reported as “No inhibition”.

In the case of `C=CCN1CC[C@]23c4c5ccc(OC(=O)CCCCCCCCC(=O)Oc6ccc7c(c6)[C@@]68CCCC[C@H]6C(C7)N(CC6CCC6)CC8)c4O[C@H]2CCC[C@H]3[C@H]1C5` [compound 11, reference compound], the “Functional Activity at μ opioid receptor” value in data set [2] was “Partial Agonist”. In addition, in data set [3], the “IC50 (nM) ± S.E.M., Kappa Antagonist Effects” value is “No inhibition” and the “Imax (% inhibition) ± S.E.M., Kappa Antagonist Effects” value is given as “No inhibition”. Also, in data set [5], the “Functional activity at κ opioid receptor” value is reported as “κ agonists; also recorded: Agonist”.

With `CC(CCCCCCC(C)C(=O)Oc1ccc2c(c1)[C@@]13CCCC[C@H]1[C@@H](C2)N(CC1CCC1)CC3)C(=O)O` (stereo partly drawn) [7a, 2,9-Dimethyldecanedioic acid 10-((−)-N-cyclobutylmethylmorphinan-3-yl) ester], the “Functional Activity at μ opioid receptor” value in data set [2] is “Partial Agonist”. In addition, the “Selectivity μ/δ/κ” value in data set [7] is 1/48/1. For the same compound, in data set [3], the “IC50 (nM) ± S.E.M., Kappa Antagonist Effects” value is recorded as “No inhibition” and the “Imax (% inhibition) ± S.E.M., Kappa Antagonist Effects” value is reported as “No inhibition”. The “Functional activity at κ opioid receptor” value in data set [5] was “κ agonists; also recorded: Agonist”.

For the compound `Oc1ccc2c(c1)[C@@]13CCCC[C@H]1[C@@H](C2)N(CC1CCC1)CC3` [Butorphan, butorphan], in data set [2], the “Emax (% stimulation) ± S.E.M., Mu Agonist Effects” value is given as 50 ± 2.5 % stimulation and the “Functional Activity at μ opioid receptor” value is on record as “Partial Agonist”. For the same compound, in data set [5] (CHO cells expressing κ opioid receptor), the “Emax (% stimulation) ± S.E.M., Kappa Agonist Effects” value is given as 80 ± 6.8 % stimulation. Further, the “Functional activity at κ opioid receptor” value in data set [5] was “Agonist”. In addition, the “Imax (% inhibition) ± S.E.M., Mu Antagonist Effects” value in data set [6] is given as 50 ± 2.6 % inhibition.

`CC(C)(CCCCCCC(C)(C)C(=O)Oc1ccc2c(c1)[C@@]13CCCC[C@H]1[C@@H](C2)N(CC1CCC1)CC3)C(=O)O` [7b, 2,2,9,9-Tetramethyldecanedioic acid 10-((−)-N-cyclobutylmethylmorphinan-3-yl) ester]: the “Selectivity μ/δ/κ” value in data set [7] was 3/22/1.

Turning to `CC(CCCCCCC(C)C(=O)Oc1ccc2c(c1)[C@@]13CCCC[C@H]1[C@@H](C2)N(CC1CCC1)CC3)C(=O)Oc1ccc2c(c1)[C@@]13CCCC[C@H]1[C@@H](C2)N(CC1CCC1)CC3` (stereo partly drawn) [4a, Bis((−)-N-cyclobutylmethylmorphinan-3-yl) 2,9-dimethyldecanedioate], the “Functional Activity at μ opioid receptor” value in data set [2] was “Partial Agonist”. In data set [7], the “times less active than unsubstituted C10 bivalent ligand 10 at the κ receptor” value was “approximately 10 times”. Moreover, in data set [3], the “IC50 (nM) ± S.E.M., Kappa Antagonist Effects” value is given as “No inhibition” and the “Imax (% inhibition) ± S.E.M., Kappa Antagonist Effects” value is given as “No inhibition”. For the same compound, in data set [5], the “Functional activity at κ opioid receptor” value is on record as “partial agonists; also recorded: κ agonists; also recorded: Agonist”.

As for `CC(C)(CCCCCCC(C)(C)C(=O)Oc1ccc2c(c1)[C@@]13CCCC[C@H]1[C@@H](C2)N(CC1CCC1)CC3)C(=O)Oc1ccc2c(c1)[C@@]13CCCC[C@H]1[C@@H](C2)N(CC1CCC1)CC3` [4b, Bis((−)-N-cyclobutylmethylmorphinan-3-yl) 2,2,9,9-tetramethyldecanedioate], the “Functional Activity at μ opioid receptor” value in data set [2] is on record as “Partial Agonist”. For the same compound, in data set [7], the “times less active than unsubstituted C10 bivalent ligand 10 at the κ receptor” value is on record as “approximately 10 times” and the “Selectivity μ/δ/κ” value is reported as 1/32/1. Also, in data set [3], the “IC50 (nM) ± S.E.M., Kappa Antagonist Effects” value is listed as “No inhibition” and the “Imax (% inhibition) ± S.E.M., Kappa Antagonist Effects” value is on record as “No inhibition”. In addition, in data set [5], the “Functional activity at κ opioid receptor” value is given as “partial agonists; also recorded: κ agonists; also recorded: Agonist”.

Values taken from PMC2788666 (Journal of medicinal chemistry, 2009).
